The values below come from ChEMBL document CHEMBL3124890, “SAR studies on trisubstituted benzimidazoles as inhibitors of Mtb FtsZ for the development of novel antitubercular agents” (J Med Chem, 2013).

In brackets after ≈: the same amount, converted by molar mass. Activity calls are given as the source filed them. The calls are words filed in the database; no cut-off is given here.

Assay [1] has as its target T1, Cell division protein FtsZ (Mycobacterium tuberculosis) (UniProt P9WN95).
T1 sequence (whole entry): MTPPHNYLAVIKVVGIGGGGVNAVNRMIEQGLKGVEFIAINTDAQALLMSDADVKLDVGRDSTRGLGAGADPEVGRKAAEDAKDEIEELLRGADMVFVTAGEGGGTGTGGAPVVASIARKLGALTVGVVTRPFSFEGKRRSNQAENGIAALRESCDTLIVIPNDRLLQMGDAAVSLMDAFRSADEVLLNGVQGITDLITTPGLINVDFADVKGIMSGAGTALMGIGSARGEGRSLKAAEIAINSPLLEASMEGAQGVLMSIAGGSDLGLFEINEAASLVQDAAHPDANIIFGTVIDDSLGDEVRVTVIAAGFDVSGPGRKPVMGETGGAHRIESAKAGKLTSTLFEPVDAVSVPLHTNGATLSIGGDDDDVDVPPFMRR
Description: Inhibition of Mycobacterium tuberculosis FtsZ polymerization expressed in Escherichia coli BL21 (DE3) using GTP as substrate assessed as reduction in aggregate formation at 40 to 80 uM by transmission electron microscopy. Summed up:
(§1)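 His-tagged Mtb FtsZ (pET15b, BL21(DE3), Ni-NTA purified) at 5 µM in 50 mM MES, 5 mM MgCl₂, 100 mM KCl, pH 6.5 was preincubated 15 min on ice with 40 or 80 µM compound (ethanol stock). GTP was added to 25 µM and samples were held at 37 °C for 30 min, then diluted 2×, stained with 1% uranyl acetate, and imaged by TEM.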

Assay [2] deals with T1, Cell division protein FtsZ (Mycobacterium tuberculosis). Kind of assay: Inhibition of Mycobacterium tuberculosis FtsZ polymerization expressed in Escherichia coli BL21 (DE3) using GTP as substrate assessed as reduction in density and population of FtsZ polymers at 40 to 80 uM by transmission electron microscopy. A digest of the protocol: as §1
For assay [3] the target is unchanged. Kind of assay: Inhibition of Mycobacterium tuberculosis FtsZ polymerization expressed in Escherichia coli BL21 (DE3) using GTP as substrate assessed as disassembly of FtsZ at 40 to 80 uM by transmission electron microscopy. A digest of the protocol: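 His-tagged Mtb FtsZ (pET15b, BL21(DE3), Ni-NTA purified, Bradford-quantified) at 5 µM in 50 mM MES, 5 mM MgCl₂, 100 mM KCl, pH 6.5 was polymerized with 25 µM GTP at 37 °C for 30 min. Compound (40 or 80 µM, ethanol stock) was then added for 5 min more. Samples were diluted 2×, negatively stained with 1% uranyl acetate, and imaged by TEM.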

For assay [4] the target is unchanged. Kind of assay: Inhibition of Mycobacterium tuberculosis FtsZ polymerization expressed in Escherichia coli BL21 (DE3) using GTP as substrate assessed as reduction in protofilaments at 40 to 80 uM by transmission electron microscopy. A digest of the protocol:
as §1

Assay [5] has the same target. Kind of assay: Inhibition of Mycobacterium tuberculosis FtsZ polymerization expressed in Escherichia coli BL21 (DE3) using GTP as substrate by spectrofluorimetric analysis.
Another assay deals with Vero. Description: Cytotoxicity against Vero cells after 3 days by Alamar Blue assay. The class given is cell-based. As to conditions: Chlorocebus sabaeus, 72 h. A digest of the protocol:
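Vero (African green monkey kidney epithelial) cells were grown without CO₂ in L15 with antibiotics and heat-inactivated calf serum. Cells in medium with 2X Alamar Blue were added at 1.3×10^4 cells/well to 2-fold serial drug dilutions. Plates were incubated 3 days at 37 °C, and IC50 was calculated per the manufacturer's directions.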

The subject of assay [6] is Mycobacterium tuberculosis. Description: […]. The class given is functional. A digest of the protocol:
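Strains were grown at 37 °C in 7H9 Middlebrook broth with 10% OADC, 0.05% Tween and 0.2% glycerol. Compounds were dissolved in DMSO and serially diluted 2-fold, then bacteria were added. Plates were incubated 6 days at 37 °C, then 24 h more with Alamar Blue. MIC was the lowest concentration (μg/mL) that prevented the colour change. Run in triplicate.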

Turning to `CCCCOC(=O)Nc1cc2nc(C3CCCCC3)[nH]c2cc1N(C)C`, the inhibition result in assay [1], in assay [2], in assay [3] and in assay [4] was “Active” throughout. In assay [5], the inhibition entry is “Dose-dependent effect”. In the assay with Vero, this compound returned an IC50 of more than 100 µg/mL. Also, the MIC in assay [6] (H37Rv, 144 h) was determined as 0.06 µg/mL (≈ 0.167 µM); in assay [6] (W210, 144 h), 0.06 µg/mL (≈ 0.167 µM).
On to `CCc1ccc(C(=O)Nc2cc3nc(C4CCCCC4)[nH]c3cc2N(C)C)cc1`, for which, in assay [5], the inhibition entry is “Dose-dependent effect”. In addition, in the assay on Vero, the IC50 was more than 100 µg/mL. In addition, the MIC in assay [6] (H37Rv, 144 h) is 0.16 µg/mL (≈ 0.41 µM); in assay [6] (W210, 144 h) it was 0.16 µg/mL (≈ 0.41 µM).
For `CN(C)c1cc2[nH]c(C3CCCCC3)nc2cc1NC(=O)OCC(F)(F)F`, the inhibition entry in assay [5] was “Dose-dependent effect”. In the assay with Vero, this compound gave an IC50 of more than 100 µg/mL. Inhibition of growth in assay [6] (H37Rv, 144 h) (MIC) required 0.63 µg/mL (≈ 1.64 µM).
